ChEMBL document CHEMBL1681637, “Synthesis and antitubercular activity of monocyclic nitroimidazoles: insights from econazole” (Bioorg Med Chem Lett, 2011)
≈ marks a conversion by molar mass, not a printed value.

Assays:
[1] = tested on: Mycobacterium tuberculosis; assay: Antitubercular activity against multidrug-resistant Mycobacterium tuberculosis H37Rv after 7 days by alamar blue assay; assay type: functional; conditions: 168 h
[2] = tested on: Mycobacterium tuberculosis; assay: Antitubercular activity against multidrug-resistant Mycobacterium tuberculosis H37Rv under anaerobic condition after 7 days by GFP reporter gene assay; assay type: functional; conditions: 168 h
How it was run: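 GFP-expressing Mtb H37Rv, made non-replicating by the Wayne hypoxia model, was added to 2-fold DMSO serial compound dilutions inside an anaerobic chamber. Plates were held at 37 °C for 7 days under anaerobiosis, then diluted 10-fold into fresh medium and outgrown for 2 days. Fluorescence was read at ex 485/em 520 nm. MIC was the lowest concentration giving 80% fluorescence inhibition versus bacteria-only wells.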

## O=[N+]([O-])c1cn(CC(O)c2ccc(Cl)cc2)c(Br)n1 (racemic)
[1]
  MIC: 64 µg/mL (≈ 185 µM)

## O=[N+]([O-])c1cn(CC(O)c2ccc(Cl)cc2Cl)cn1 (racemic)
[1]
  MIC: 32 µg/mL (≈ 106 µM)

## Cc1nc([N+](=O)[O-])cn1CC(O)c1ccc(Cl)cc1Cl (racemic)
[1]
  MIC: > 256 µg/mL

## O=[N+]([O-])c1cn(CC(O)c2ccc(Cl)cc2Cl)c(Br)n1 (racemic)
[1]
  MIC: 2 µg/mL (≈ 5.25 µM)
[2]
  MIC: 8 µg/mL (≈ 21 µM)

## O=[N+]([O-])c1cn(CC(O)c2ccc(F)cc2F)cn1 (racemic)
[1]
  MIC: 256 µg/mL (≈ 951 µM)

## O=[N+]([O-])c1cn(CC(O)c2ccc(F)cc2F)c(Br)n1 (racemic)
[1]
  MIC: 64 µg/mL (≈ 184 µM)

## O=[N+]([O-])c1cn(CC(O)c2ccc(F)cc2)c(Br)n1 (racemic)
[1]
  MIC: 128 µg/mL (≈ 388 µM)

## O=[N+]([O-])c1ccc(C(O)Cn2cc([N+](=O)[O-])nc2Br)cc1 (racemic)
[1]
  MIC: 64 µg/mL (≈ 179 µM)

## O=[N+]([O-])c1cn(CC(O)c2ccc(-c3ccccc3)cc2)c(Br)n1 (racemic)
[1]
  MIC: > 256 µg/mL

## O=[N+]([O-])c1cn(CC(O)c2ccccc2)c(Br)n1 (racemic)
[1]
  MIC: 32 µg/mL (≈ 103 µM)

## Cc1ccc(C(O)Cn2cc([N+](=O)[O-])nc2Br)c(C)c1 (racemic)
[1]
  MIC: 128 µg/mL (≈ 376 µM)

## O=[N+]([O-])c1cn(CC(OCc2ccc(Cl)cc2)c2ccc(Cl)cc2Cl)cn1 (racemic)
[1]
  MIC: > 256 µg/mL

## Cc1nc([N+](=O)[O-])cn1CC(OCc1ccc(Cl)cc1)c1ccc(Cl)cc1Cl (racemic)
[1]
  MIC: > 256 µg/mL

## O=[N+]([O-])c1cn(CC(OCc2ccc(Cl)cc2)c2ccc(Cl)cc2Cl)c(Br)n1 (racemic)
[1]
  MIC: > 256 µg/mL

## O=[N+]([O-])c1cn(CC(OCc2ccc(Cl)cc2)c2ccc(F)cc2F)cn1 (racemic)
[1]
  MIC: > 256 µg/mL

## O=[N+]([O-])c1cn(CC(OCc2ccc(Cl)cc2)c2ccc(F)cc2F)c(Br)n1 (racemic)
[1]
  MIC: > 256 µg/mL

## O=[N+]([O-])c1cn(CC(OCc2ccccc2F)c2ccc(Cl)cc2Cl)cn1 (racemic)
[1]
  MIC: > 256 µg/mL

## O=[N+]([O-])c1cn(CC(OCc2ccc(F)cc2)c2ccc(Cl)cc2Cl)cn1 (racemic)
[1]
  MIC: > 256 µg/mL

## O=[N+]([O-])c1cn(CC(OCc2ccccc2F)c2ccc(Cl)cc2Cl)c(Br)n1 (racemic)
[1]
  MIC: > 256 µg/mL

## O=[N+]([O-])c1cn(CC(OCc2ccc(F)cc2)c2ccc(Cl)cc2Cl)c(Br)n1 (racemic)
[1]
  MIC: > 256 µg/mL

## O=[N+]([O-])c1cn(CC(OCc2ccc(F)cc2F)c2ccc(Cl)cc2Cl)cn1 (racemic)
[1]
  MIC: > 256 µg/mL

## O=[N+]([O-])c1cn(CC(OCc2cc(F)ccc2F)c2ccc(Cl)cc2Cl)cn1 (racemic)
[1]
  MIC: > 256 µg/mL

## O=[N+]([O-])c1cn(CC(OCc2ccc(OC(F)(F)F)cc2)c2ccc(Cl)cc2Cl)cn1 (racemic)
[1]
  MIC: > 256 µg/mL

## O=[N+]([O-])c1cn(CC(OCc2cc(F)cc(F)c2)c2ccc(Cl)cc2Cl)cn1 (racemic)
[1]
  MIC: > 256 µg/mL

## O=[N+]([O-])c1cn(CC(OCc2cc(F)cc(F)c2)c2ccc(Cl)cc2Cl)c(Br)n1 (racemic)
[1]
  MIC: > 256 µg/mL

## O=[N+]([O-])c1cn(CC(OCc2ccc(F)cc2)c2ccc(F)cc2F)cn1 (racemic)
[1]
  MIC: > 256 µg/mL

## O=[N+]([O-])c1cn(CC(OCc2ccc(OC(F)(F)F)cc2)c2ccc(F)cc2F)cn1 (racemic)
[1]
  MIC: > 256 µg/mL

## O=[N+]([O-])c1cn(CC(OCc2cc(F)cc(F)c2)c2ccc(F)cc2F)cn1 (racemic)
[1]
  MIC: > 256 µg/mL

## COc1nc([N+](=O)[O-])cn1CC(O)c1ccc(Cl)cc1Cl (racemic)
[1]
  MIC: 0.5 µg/mL (≈ 1.51 µM)
[2]
  MIC: 4 µg/mL (≈ 12 µM)

## COc1nc([N+](=O)[O-])cn1CC(O)c1ccc(F)cc1F (racemic)
[1]
  MIC: 4 µg/mL (≈ 13.4 µM)
[2]
  MIC: 4 µg/mL (≈ 13.4 µM)

## COc1nc([N+](=O)[O-])cn1CC(O)c1ccc(F)cc1 (racemic)
[1]
  MIC: 16 µg/mL (≈ 56.9 µM)

## COc1nc([N+](=O)[O-])cn1CC(O)c1ccc(Cl)cc1 (racemic)
[1]
  MIC: 16 µg/mL (≈ 53.7 µM)

## COc1nc([N+](=O)[O-])cn1CC(O)c1ccc([N+](=O)[O-])cc1 (racemic)
[1]
  MIC: 16 µg/mL (≈ 51.9 µM)

## COc1nc([N+](=O)[O-])cn1CC(O)c1ccc(-c2ccccc2)cc1 (racemic)
[1]
  MIC: 0.5 µg/mL (≈ 1.47 µM)
[2]
  MIC: 1 µg/mL (≈ 2.95 µM)

## CSc1nc([N+](=O)[O-])cn1CC(O)c1ccc(Cl)cc1Cl (racemic)
[1]
  MIC: 16 µg/mL (≈ 45.9 µM)

## COc1nc([N+](=O)[O-])cn1CC(O)c1ccccc1 (racemic)
[1]
  MIC: 8 µg/mL (≈ 30.4 µM)

## COc1nc([N+](=O)[O-])cn1CC(O)c1ccc(C)cc1C (racemic)
[1]
  MIC: 16 µg/mL (≈ 54.9 µM)

## COc1nc([N+](=O)[O-])cn1CC(OCc1ccc(Cl)cc1)c1ccc(Cl)cc1Cl (racemic)
[1]
  MIC: > 256 µg/mL

## CSc1nc([N+](=O)[O-])cn1CC(OCc1ccc(F)cc1)c1ccc(Cl)cc1Cl (racemic)
[1]
  MIC: > 256 µg/mL

## COc1nc([N+](=O)[O-])cn1CC(OCc1ccc(OC(F)(F)F)cc1)c1ccc(Cl)cc1Cl (racemic)
[1]
  MIC: > 256 µg/mL

## COc1nc([N+](=O)[O-])cn1CC(OCc1ccc(Cl)cc1)c1ccc(F)cc1F (racemic)
[1]
  MIC: > 16 µg/mL

## COc1nc([N+](=O)[O-])cn1CC(OCc1ccc(F)cc1)c1ccc(F)cc1F (racemic)
[1]
  MIC: > 32 µg/mL

## COc1nc([N+](=O)[O-])cn1CC(OCc1ccc(OC(F)(F)F)cc1)c1ccc(F)cc1F (racemic)
[1]
  MIC: > 256 µg/mL

## COc1nc([N+](=O)[O-])cn1CC(OCc1cc(F)cc(F)c1)c1ccc(Cl)cc1Cl (racemic)
[1]
  MIC: > 256 µg/mL

## COc1nc([N+](=O)[O-])cn1CC(OCc1ccc(F)cc1)c1ccc(Cl)cc1Cl (racemic)
[1]
  MIC: > 256 µg/mL

## CSc1nc([N+](=O)[O-])cn1CC(OCc1ccc(Cl)cc1)c1ccc(Cl)cc1Cl (racemic)
[1]
  MIC: > 256 µg/mL

## CSc1nc([N+](=O)[O-])cn1CC(OCc1cc(F)cc(F)c1)c1ccc(Cl)cc1Cl (racemic)
[1]
  MIC: > 256 µg/mL

## CSc1nc([N+](=O)[O-])cn1CC(OCc1ccc(Cl)cc1)c1ccc(F)cc1F (racemic)
[1]
  MIC: > 256 µg/mL

## Clc1ccc(COC(Cn2ccnc2)c2ccc(Cl)cc2Cl)cc1 (stereo not given) [ECONAZOLE]
[1]
  MIC: 16 µg/mL (≈ 41.9 µM)

## O=[N+]([O-])c1cn2c(n1)OC[C@@H](OCc1ccc(OC(F)(F)F)cc1)C2 [PRETOMANID]
[1]
  MIC: 0.13 µg/mL (≈ 0.362 µM)
[2]
  MIC: 2 µg/mL (≈ 5.57 µM)
